Key:
[1] = Apparent steady-state volume of distribution with respect to bioavailability in human with uncomplicated malaria at 31 mg/kg, perorally; format: ADME, organism-based; conditions: in vivo, po, read-out: Vss/F
Summary of the method: (§1)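 Population PK in 98 uncomplicated falciparum patients given dihydroartemisinin-piperaquine orally (55 mg/kg piperaquine phosphate total, 3- or 4-dose regimen). Patients gave a pretreatment sample, 2–4 early-window samples and one sample on days 7–63. Plasma piperaquine was measured by SPE-LC-UV. Log concentrations were fitted by NONMEM (FO/FOCE) to a two-compartment first-order absorption model with regimen as covariate.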

[2] = AUC (3 to 20 days) in children with uncomplicated malaria at 31 mg/kg, perorally; format: ADME, organism-based; set-up: dose 31 mg/kg, route oral; conditions: human, plasma, po
Summary of the method: (§2)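 Oral dihydroartemisinin-piperaquine, supervised, with no food restriction, in patients aged 3–55 y. The total dose of 55 mg/kg piperaquine phosphate was given as four doses (0, 8, 24, 48 h) or three doses (0, 24, 48 h). Sparse plasma sampling ran to day 63, measured by SPE-LC-UV (LLOQ 5 or 2.5 ng/ml). AUCs came from individual NONMEM two-compartment estimates. Children were ≤12 y and <30 kg.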

[3] = test system: Homo sapiens; assay: Apparent peripheral volume of distribution with respect to bioavailability in human with uncomplicated malaria at 31 mg/kg, perorally; format: ADME, organism-based; conditions: in vivo, po; summary of the method: as §1
[4] = Plasma concentration in human with uncomplicated malaria at 31 mg/kg, perorally four-dose treatment regimen measured at day 20; format: ADME, organism-based; set-up: dose 31 mg/kg, route oral; conditions: po, read-out: MIC
Summary of the method: (§3)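 Plasma piperaquine concentrations were simulated from the final NONMEM population model (500 simulations at each sampling time up to day 63). This followed oral dihydroartemisinin-piperaquine at a 55 mg/kg piperaquine phosphate total, given once daily at 0, 24 and 48 h or as four doses at 0, 8, 24 and 48 h.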

[5] = Apparent oral clearance in healthy human at 25 mg/kg, po after 29 days; format: ADME, organism-based; set-up: dose 25 mg/kg, route oral; conditions: in vivo
[6] = Apparent oral clearance in human with uncomplicated malaria at 31 mg/kg, perorally; format: ADME, organism-based; set-up: dose 31 mg/kg, route oral; conditions: in vivo; summary of the method: as §1
[7] = AUC (3 to 20 days) in uncomplicated malaria patient at 31 mg/kg, perorally once daily for 3 days; format: ADME, organism-based; set-up: dose 31 mg/kg, route oral; conditions: human, plasma, po; summary of the method: as §2
[8] = AUC (3 to 20 days) in uncomplicated malaria patient at 31 mg/kg, perorally four-dose treatment regimen; format: ADME, organism-based; set-up: dose 31 mg/kg, route oral; conditions: human, plasma, po; summary of the method: as §2
[9] = AUC (0 to 60 days) in human adult with uncomplicated malaria at 31 mg/kg, perorally; format: ADME, organism-based; set-up: time < 1440 hr, dose 31 mg/kg, route oral; conditions: plasma, po; summary of the method: as §2
[10] = Terminal half-life in high-fat fed healthy human at 4.2 mg/kg, po after 42 days; format: ADME, organism-based; set-up: dose 4.2 mg/kg, route oral; conditions: in vivo
[11] = Apparent steady-state volume of distribution with respect to bioavailability in high-fat fed healthy human at 4.2 mg/kg, po after 42 days; format: ADME, organism-based; conditions: in vivo, read-out: Vss/F
[12] = Terminal half-life in healthy human at 4.2 mg/kg, po after 42 days; format: ADME, organism-based; set-up: dose 4.2 mg/kg, route oral; conditions: in vivo
[13] = Plasma concentration in human with uncomplicated malaria at 31 mg/kg, perorally once daily for 3 days measured at day 20; format: ADME, organism-based; set-up: dose 31 mg/kg, route oral; conditions: po, read-out: MIC; summary of the method: as §3
[14] = Apparent steady-state volume of distribution with respect to bioavailability in human with uncomplicated malaria at 32 mg/kg, perorally after 35 days; format: ADME, organism-based; conditions: in vivo, po, read-out: Vss/F
[15] = Terminal half-life in human with uncomplicated malaria at 32 mg/kg, perorally after 35 days; format: ADME, organism-based; set-up: dose 32 mg/kg, route oral; conditions: in vivo, po
[16] = Apparent oral clearance in human with uncomplicated malaria at 35 mg/kg, perorally after 35 days; format: ADME, organism-based; set-up: dose 35 mg/kg, route oral; conditions: in vivo
[17] = Terminal half-life in human with uncomplicated malaria at 31 mg/kg, perorally after 63 days; format: ADME, organism-based; set-up: dose 31 mg/kg, route oral; conditions: in vivo, po; summary of the method: as §1
[18] = Plasma concentration in human with uncomplicated malaria at 31 mg/kg, perorally at day 28; format: ADME, organism-based; set-up: dose 31 mg/kg, route oral; conditions: po; summary of the method: as §3
[19] = Apparent steady-state volume of distribution with respect to bioavailability in human with uncomplicated malaria at 31 mg/kg, perorally after 63 days; format: ADME, organism-based; conditions: in vivo, po, read-out: Vss/F; summary of the method: as §1
[20] = AUC (3 to 20 days) in human adult with uncomplicated malaria at 31 mg/kg, perorally; format: ADME, organism-based; set-up: dose 31 mg/kg, route oral; conditions: plasma, po; summary of the method: as §2
[21] = Terminal half-life in human with uncomplicated malaria at 35 mg/kg, perorally after 35 days; format: ADME, organism-based; set-up: dose 35 mg/kg, route oral; conditions: in vivo, po
[22] = Apparent steady-state volume of distribution with respect to bioavailability in healthy human at 4.2 mg/kg, po after 42 days; format: ADME, organism-based; conditions: in vivo, read-out: Vss/F
[23] = Apparent oral clearance in healthy human at 4.2 mg/kg, po after 42 days; format: ADME, organism-based; set-up: dose 4.2 mg/kg, route oral; conditions: in vivo
[24] = AUC (0 to 63 days) in uncomplicated malaria patient at 31 mg/kg, perorally four-dose treatment regimen; format: ADME, organism-based; set-up: time < 1512 hr, dose 31 mg/kg, route oral; conditions: human, plasma, po; summary of the method: as §2
[25] = Apparent oral clearance in high-fat fed healthy human at 4.2 mg/kg, po after 42 days; format: ADME, organism-based; set-up: dose 4.2 mg/kg, route oral; conditions: in vivo
[26] = test system: Homo sapiens; assay: Apparent intercompartmental clearance with respect to bioavailability in human with uncomplicated malaria at 31 mg/kg, perorally; format: ADME, organism-based; conditions: in vivo, po; summary of the method: as §1
[27] = Terminal elimination half-life in human with uncomplicated malaria at 31 mg/kg, perorally; conditions: in vivo, po
[28] = Apparent volume of distribution with respect to bioavailability in human with uncomplicated malaria at 31 mg/kg, perorally; format: ADME, organism-based; conditions: in vivo, po, read-out: Vc/F; summary of the method: as §1
[29] = AUC (0 to 63 days) in human with uncomplicated malaria at 31 mg/kg, perorally once daily for 3 days; format: ADME, organism-based; set-up: time < 1512 hr, dose 31 mg/kg, route oral; conditions: plasma, po; summary of the method: as §2
[30] = Apparent oral clearance in human with uncomplicated malaria at 31 mg/kg, perorally after 63 days; format: ADME, organism-based; set-up: dose 31 mg/kg, route oral; conditions: in vivo; summary of the method: as §1
[31] = Apparent oral clearance in human with uncomplicated malaria at 32 mg/kg, perorally after 35 days; format: ADME, organism-based; set-up: dose 32 mg/kg, route oral; conditions: in vivo
[32] = Terminal half-life in healthy human at 25 mg/kg, po after 29 days; format: ADME, organism-based; set-up: dose 25 mg/kg, route oral; conditions: in vivo
[33] = Terminal half-life in human with uncomplicated malaria at 31 mg/kg, perorally; format: ADME, organism-based; set-up: dose 31 mg/kg, route oral; conditions: in vivo, po; summary of the method: as §1
[34] = AUC (0 to 60 days) in children with uncomplicated malaria at 31 mg/kg, perorally; format: ADME, organism-based; set-up: time < 1440 hr, dose 31 mg/kg, route oral; conditions: human, plasma, po; summary of the method: as §2

Work on `Clc1ccc2c(N3CCN(CCCN4CCN(c5ccnc6cc(Cl)ccc56)CC4)CC3)ccnc2c1` [PIPERAQUINE] yielded a Vd/F [1] of 38100 L, an AUC(0-t) [2] of 7580 ng·h/mL and a Vp/F [3] of 24000 L. For the same compound, the concentration at 20 day [4] was 13 ng/mL, the CL/F [5] was 16.7 mL/min/kg and the CL/F [6] was 1100 mL/min. It also gave an AUC [7] of 8650 ng·h/mL, an AUC(0-t) [8] of 9070 ng·h/mL and an AUC(0-t) at 1440 h [9] of 19400 ng·h/mL. For the same compound, the half-life [10] was 21 days, the Vd/F [11] was 365 L/kg and the half-life [12] was 20 days. The concentration at 72 h [13] was 12 ng/mL, the Vd/F [14] was 574 L/kg and the half-life [15] was 23 days. The CL/F [16] was 30.8 mL/min/kg, the half-life [17] was 28 days and the concentration at 28 day [18] was < 10 ng/mL. For the same compound, the Vd/F [19] was 874 L/kg, the AUC(0-t) [20] was 8650 ng·h/mL and the half-life [21] was 14 days. The Vd/F [22] was 716 L/kg, the CL/F [23] was 19 mL/min/kg and the AUC(0-t) at 1512 h [24] was 20700 ng·h/mL. For the same compound, the CL/F [25] was 10 mL/min/kg, the CL/F [26] was 131 L/h and the half-life [27] was 27.8 days. The Vd/F [28] was 8660 L, the AUC at 1512 h [29] was 19400 ng·h/mL and the CL/F [30] was 23.3 mL/min/kg. It also gave a CL/F [31] of 15 mL/min/kg, a half-life [32] of 12 days and a half-life [33] of 28 days. The AUC(0-t) at 1440 h [34] was 25900 ng·h/mL.

Source: ChEMBL document CHEMBL1255260, “Population pharmacokinetics of piperaquine after two different treatment regimens with dihydroartemisinin-piperaquine in patients with Plasmodium falciparum malaria in Thailand” (Antimicrob Agents Chemother, 2008)
